The source made the active and inactive calls. The rule behind the calls is not given here.
What was measured:
[1] = target: T1, Bromodomain-containing protein 2 (Homo sapiens, UniProt P25440); assay: Inhibition of FAM-labeled ZBA248 binding to recombinant N-terminal His6-tagged BRD2 bromodomain 1 (72 to 205 residues) (unknown origin) expressed in Escherichia coli Rosetta2 DE3 after 30 mins by fluorescence polarization assay
[2] = target: T1, Bromodomain-containing protein 2; assay: Inhibition of FAM-labeled ZBA248 binding to recombinant N-terminal His6-tagged BRD2 bromodomain 2 (349 to 460 residues) (unknown origin) expressed in Escherichia coli Rosetta2 DE3 after 30 mins by fluorescence polarization assay
[3] = target: T2, Bromodomain-containing protein 3 (Homo sapiens, UniProt Q15059); assay: Inhibition of FAM-labeled ZBA248 binding to recombinant N-terminal His6-tagged BRD3 bromodomain 1 (24 to 144 residues) (unknown origin) expressed in Escherichia coli Rosetta2 DE3 after 30 mins by fluorescence polarization assay
T2 sequence (Q15059 whole entry, the tested form may be a part): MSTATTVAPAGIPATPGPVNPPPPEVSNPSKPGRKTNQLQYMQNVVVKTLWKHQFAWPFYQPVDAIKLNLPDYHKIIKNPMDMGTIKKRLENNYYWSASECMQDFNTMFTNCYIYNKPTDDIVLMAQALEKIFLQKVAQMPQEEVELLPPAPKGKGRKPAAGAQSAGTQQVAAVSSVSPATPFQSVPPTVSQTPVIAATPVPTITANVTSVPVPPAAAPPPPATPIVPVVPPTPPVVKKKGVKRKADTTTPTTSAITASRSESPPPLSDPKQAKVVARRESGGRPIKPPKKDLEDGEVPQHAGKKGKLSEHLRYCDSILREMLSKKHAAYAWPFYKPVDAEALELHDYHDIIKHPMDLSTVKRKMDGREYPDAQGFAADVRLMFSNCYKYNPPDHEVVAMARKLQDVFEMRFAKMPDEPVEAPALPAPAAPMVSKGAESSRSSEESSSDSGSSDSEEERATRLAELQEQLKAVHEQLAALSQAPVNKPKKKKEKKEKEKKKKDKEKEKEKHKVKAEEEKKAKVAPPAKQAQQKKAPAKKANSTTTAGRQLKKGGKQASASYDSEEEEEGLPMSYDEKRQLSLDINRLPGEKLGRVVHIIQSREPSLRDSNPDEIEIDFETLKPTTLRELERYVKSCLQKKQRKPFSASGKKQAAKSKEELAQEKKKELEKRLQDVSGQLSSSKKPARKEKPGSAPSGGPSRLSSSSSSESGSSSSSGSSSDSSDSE

[4] = target: T2, Bromodomain-containing protein 3; assay: Inhibition of FAM-labeled ZBA248 binding to recombinant N-terminal His6-tagged BRD3 bromodomain 2 (306 to 417residues) (unknown origin) expressed in Escherichia coli Rosetta2 DE3 after 30 mins by fluorescence polarization assay
[5] = target: T3, Bromodomain-containing protein 4 (Homo sapiens, UniProt O60885); assay: Inhibition of FAM-labeled ZBA248 binding to recombinant N-terminal His6-tagged BRD4 bromodomain 1 (44 to 168 residues) (unknown origin) expressed in Escherichia coli Rosetta2 DE3 after 30 mins by fluorescence polarization assay
[6] = target: T3, Bromodomain-containing protein 4; assay: Inhibition of FAM-labeled ZBA248 binding to recombinant N-terminal His6-tagged BRD4 bromodomain 2 (333 to 460 residues) (unknown origin) expressed in Escherichia coli Rosetta2 DE3 after 30 mins by fluorescence polarization assay
RS4-11 [7] = assay: Cytotoxicity against human RS4:11 cells assessed as cell growth inhibition after 4 days by WST-8 assay; assay type: functional, cell-based; settings: RS4-11, 96 h
MOLM-13 [8] = assay: Cytotoxicity against human MOLM13 cells assessed as cell growth inhibition after 4 days by WST-8 assay; assay type: functional, cell-based; settings: MOLM-13, 96 h
[9] = target: T4, Protein cereblon/Bromodomain-containing protein 4/Cullin-4A (Homo sapiens) (UniProt O60885+Q96SW2+Q13619); assay: Induction of cereblon/cullin 4A-mediated BRD4 degradation in human RS4:11 cells at 30 to 1000 nM after 24 hrs by Western blot method; assay type: cell-based
Method in brief: (§1)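 Western blot of RS4;11 cells (2 × 10⁶ cells/well) in RPMI 1640 with 10% FBS, 37 °C, 5% CO₂, used within three months of thawing. Compound exposure was 3 h or 24 h at the indicated concentrations. Cells were lysed in RIPA with protease inhibitors, and BRD2, BRD3 and BRD4 were detected with specific antibodies, with GAPDH as loading control.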

[10] = target: T5, Protein cereblon/Bromodomain-containing protein 2/Cullin-4A (Homo sapiens) (UniProt P25440+Q96SW2+Q13619); assay: Induction of cereblon/cullin 4A-mediated BRD2 degradation in human RS4:11 cells at 30 to 1000 nM after 24 hrs by Western blot method; assay type: cell-based
T5 sequence (P25440 whole entry, looked up): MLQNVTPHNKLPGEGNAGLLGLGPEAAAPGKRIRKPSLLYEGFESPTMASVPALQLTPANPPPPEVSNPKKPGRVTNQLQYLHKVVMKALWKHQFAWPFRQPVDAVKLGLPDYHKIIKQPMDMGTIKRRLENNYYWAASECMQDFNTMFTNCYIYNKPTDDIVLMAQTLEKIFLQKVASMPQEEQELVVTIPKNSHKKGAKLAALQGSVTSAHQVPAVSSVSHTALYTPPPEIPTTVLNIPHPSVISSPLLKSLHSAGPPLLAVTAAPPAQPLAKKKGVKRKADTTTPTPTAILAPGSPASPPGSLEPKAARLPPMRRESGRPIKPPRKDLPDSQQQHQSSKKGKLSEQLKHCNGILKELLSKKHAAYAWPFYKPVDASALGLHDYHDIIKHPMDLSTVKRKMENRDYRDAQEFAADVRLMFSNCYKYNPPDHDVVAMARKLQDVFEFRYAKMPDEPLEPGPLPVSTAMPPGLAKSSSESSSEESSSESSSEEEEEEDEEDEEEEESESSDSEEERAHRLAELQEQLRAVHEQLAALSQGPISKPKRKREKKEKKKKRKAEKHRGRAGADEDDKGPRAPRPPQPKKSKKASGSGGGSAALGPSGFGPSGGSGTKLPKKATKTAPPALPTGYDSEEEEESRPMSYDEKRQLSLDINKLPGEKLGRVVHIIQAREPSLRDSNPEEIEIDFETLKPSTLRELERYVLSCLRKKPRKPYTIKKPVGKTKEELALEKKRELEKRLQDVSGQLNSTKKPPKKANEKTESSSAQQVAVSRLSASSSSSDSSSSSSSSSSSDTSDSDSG
T5 sequence (Q13619 whole entry, looked up): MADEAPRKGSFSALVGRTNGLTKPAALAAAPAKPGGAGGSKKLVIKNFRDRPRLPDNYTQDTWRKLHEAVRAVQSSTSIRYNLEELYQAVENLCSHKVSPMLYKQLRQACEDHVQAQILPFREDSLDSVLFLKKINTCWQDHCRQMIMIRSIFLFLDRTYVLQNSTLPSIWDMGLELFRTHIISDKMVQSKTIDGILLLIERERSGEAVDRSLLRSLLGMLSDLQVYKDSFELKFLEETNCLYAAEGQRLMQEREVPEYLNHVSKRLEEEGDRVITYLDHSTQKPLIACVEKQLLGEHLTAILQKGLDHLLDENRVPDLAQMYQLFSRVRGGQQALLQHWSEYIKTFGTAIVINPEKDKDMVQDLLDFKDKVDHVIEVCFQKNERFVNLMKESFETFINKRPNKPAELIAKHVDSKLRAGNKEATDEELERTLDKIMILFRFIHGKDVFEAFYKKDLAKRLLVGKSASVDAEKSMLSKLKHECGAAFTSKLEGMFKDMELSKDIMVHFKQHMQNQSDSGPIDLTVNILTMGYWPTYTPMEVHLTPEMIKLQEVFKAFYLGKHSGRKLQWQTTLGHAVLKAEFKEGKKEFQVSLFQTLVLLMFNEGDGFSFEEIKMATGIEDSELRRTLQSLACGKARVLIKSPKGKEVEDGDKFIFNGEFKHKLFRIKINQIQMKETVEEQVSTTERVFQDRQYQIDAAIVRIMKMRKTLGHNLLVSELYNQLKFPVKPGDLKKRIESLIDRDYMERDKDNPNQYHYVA
T5 sequence (Q96SW2 whole entry, looked up): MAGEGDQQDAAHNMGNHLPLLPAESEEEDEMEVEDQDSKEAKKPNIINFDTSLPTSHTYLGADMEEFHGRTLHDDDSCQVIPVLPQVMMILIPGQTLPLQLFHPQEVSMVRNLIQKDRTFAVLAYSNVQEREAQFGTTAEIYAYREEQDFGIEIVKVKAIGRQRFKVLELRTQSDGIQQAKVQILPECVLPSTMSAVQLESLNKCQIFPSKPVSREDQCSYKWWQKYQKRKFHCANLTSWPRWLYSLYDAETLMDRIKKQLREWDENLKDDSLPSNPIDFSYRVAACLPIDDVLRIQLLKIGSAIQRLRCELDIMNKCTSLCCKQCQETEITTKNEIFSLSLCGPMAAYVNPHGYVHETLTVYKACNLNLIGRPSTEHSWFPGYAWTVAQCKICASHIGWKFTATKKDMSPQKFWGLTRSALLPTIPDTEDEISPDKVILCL
Method in brief: (§2)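 RS4;11 cells (2 × 10⁶/well) treated for 24 h at the indicated concentrations. Lysed in RIPA with protease inhibitors and immunoblotted for BRD2, BRD3, BRD4, c-Myc and PARP, with GAPDH as loading control.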

[11] = target: T6, Protein cereblon/Bromodomain-containing protein 3/Cullin-4A (Homo sapiens) (UniProt Q15059+Q96SW2+Q13619); assay: Induction of cereblon/cullin 4A-mediated BRD3 degradation in human RS4:11 cells at 30 to 1000 nM after 24 hrs by Western blot method; assay type: cell-based; method in brief: as §1
T6 sequence (Q13619 whole entry, looked up): as the sequence (Q13619 whole entry, looked up) above
T6 sequence (Q15059 whole entry, looked up): as the sequence (Q15059 whole entry, the tested form may be a part) above
T6 sequence (Q96SW2 whole entry, looked up): as the sequence (Q96SW2 whole entry, looked up) above

[12] = target: T6, Protein cereblon/Bromodomain-containing protein 3/Cullin-4A (Homo sapiens); assay: Induction of cereblon/cullin 4A-mediated BRD3 degradation in human RS4:11 cells at 100 to 300 nM after 3 hrs by Western blot method; assay type: cell-based
Method in brief: (§3)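 RS4;11 cells (2 × 10⁶/well) treated for 3 h at the indicated concentrations. Lysed in RIPA with protease inhibitors and immunoblotted for BRD2, BRD3 and BRD4 with specific antibodies.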

[13] = target: T4, Protein cereblon/Bromodomain-containing protein 4/Cullin-4A (Homo sapiens); assay: Induction of cereblon/cullin 4A-mediated BRD4 degradation in human RS4:11 cells at 100 to 300 nM after 3 hrs by Western blot method; assay type: cell-based; method in brief: as §1
[14] = target: T5, Protein cereblon/Bromodomain-containing protein 2/Cullin-4A (Homo sapiens); assay: Induction of cereblon/cullin 4A-mediated BRD2 degradation in human RS4:11 cells at 100 to 300 nM after 3 hrs by Western blot method; assay type: cell-based; method in brief: as §3
RS4-11 [15] = assay: Induction of cell cycle arrest in human RS4:11 cells after 24 hrs by propidium iodide staining based flow cytometry; assay type: functional
Method in brief: (§4)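 RS4;11 or MOLM-13 cells treated with compound for 24 h, then analyzed by flow cytometry. Cell cycle read by propidium iodide staining and apoptosis by annexin V/propidium iodide staining.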

MOLM-13 [16] = assay: Induction of cell cycle arrest in human MOLM13 cells after 24 hrs by propidium iodide staining based flow cytometry; assay type: functional; method in brief: as §4
RS4-11 [17] = assay: Induction of apoptosis in human RS4:11 cells at 30 to 300 nM after 24 hrs by Annexin-V/propidium iodide staining based flow cytometry; assay type: functional, cell-based; method in brief: as §4
MOLM-13 [18] = assay: Induction of apoptosis in human MOLM13 cells at 30 to 300 nM after 24 hrs by Annexin-V/propidium iodide staining based flow cytometry; assay type: functional, cell-based; method in brief: as §4
Homo sapiens = organism: Homo sapiens; assay: Induction of cereblon/cullin 4A-mediated BET degradation in human RS4:11 cells assessed as downregulation of c-myc protein level at 300 to 1000 nM after 24 hrs by Western blot method; assay type: cell-based; method in brief: as §2

T1 sequence (P25440 whole entry, the tested form may be a part): as the sequence (P25440 whole entry, looked up) above

- IC50 [1]: 3.1 nM
- Ki [1]: 0.9 nM
- IC50 [2]: 3.9 nM
- Ki [2]: 0.27 nM
- IC50 [3]: 6.6 nM
- Ki [3]: 0.18 nM
- IC50 [4]: 1.9 nM
- Ki [4]: 0.21 nM
- IC50 [5]: 7 nM
- Ki [5]: 0.5 nM
- IC50 [6]: 7 nM
- Ki [6]: 1 nM
- Activity [9]: inactive
- Activity [10]: inactive
- Activity [11]: inactive
- Activity [12]: inactive
- Activity [13]: inactive
- Activity [14]: inactive
SMILES: CCn1nc(C2CC2)cc1Nc1nc(C(=O)NC)nc2[nH]c3cc(-c4c(C)noc4C)c(OC)cc3c12
- IC50 (RS4-11 [7]): 24.1 nM
- IC50 (MOLM-13 [8]): 25.6 nM
- Activity (RS4-11 [15]): Dose-dependent effect
- Activity (MOLM-13 [16]): Dose-dependent effect
- Activity (RS4-11 [17]): inactive
- Activity (MOLM-13 [18]): inactive
- Activity (Homo sapiens): Active
